Laboratory results taken from article PMC8208316 (Chemical Science, 2021).
Several values for one entry are separate records, joined by “and”; a condition that tells them apart may be missing. Equal values may be shown once.

Assays:
[1] = COS release in the presence of thiols by membrane inlet mass-spectrometry; type: physicochemical; settings: 50 μM precursor, NAC 0.25 mM, PBS pH 7.4, 37 °C
[2] = Kinetics of RSSH release; type: physicochemical; settings: for half-life at 100 µM: phosphate buffered saline with MMTS (1 mM) as RSSH trap, pH 7.4; for phenol byproduct 4a–f yield: precursor 100 μM, MMTS 1 mM, pH 7.4 PBS containing DTPA, HPLC
Method in brief: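 Test compound (100 μM) incubated at 37 °C with MMTS (1 mM) as RSSH trap in PBS (pH 7.4, 100 mM) containing DTPA (100 μM). Timed aliquots quenched with 0.1% formic acid and analysed by HPLC: precursor at 240 nm, phenol at 275 nm. First-order rate constants from single-exponential fits; average of three experiments.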

[3] = test system: H9c2 cardiac myoblasts; assay: Protection from H2O2-mediated oxidative stress, Sytox green viability assay; type: cell-based, rat; settings: pretreatment 4 and 8 h, then H2O2 200 μM
[4] = test system: H9c2 cardiac myoblasts; assay: Protection from H2O2-mediated oxidative stress, CCK-8 viability assay; type: cell-based, rat
[5] = test system: H9c2 cardiac myoblasts; assay: Intracellular sulfane sulfur detection using the SSP4 probe; type: cell-based, rat
Method in brief: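 H9c2 cells loaded with SSP4 (20 μM) plus CTAB (500 μM) for 20 min, then washed with serum-free medium. Test compound added at 0–200 μM. Plate-reader fluorescence (ex 482 nm, em 515 nm) read at set times over 3 h and normalised to the 0 μM value at each time. Mean ± SEM, n = 3 per group, three independent experiments.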

[6] = Decomposition of precursors in the presence of thiol; type: physicochemical
[7] = 10 equiv. MMTS, PBS pH 7.4, 100 mM, 37 °C

Structure (SMILES): COC(=O)C(NC(C)=O)C(C)(C)SSC(=O)Oc1ccccc1 (stereo not drawn) [1a]
- COS production with respect to precursor 13 [1]: approximately 20%
- k, disappearance of precursor (first-order) [2, 7]: 0.00539 min⁻¹
- k, formation of phenol (first-order) [2, 7]: 0.00533 min⁻¹
- half-life at 100 µM [2]: 2.15 ± 0.0333 h
- phenol byproduct 4a–f yield ([2]; 37 °C): 92% and 92 ± 2%
- protection against H2O2-mediated toxicity (Sytox) [3]: consistently shows protective effects
- protection against H2O2-mediated toxicity (cell viability, CCK-8) ([4]; pretreatment 5 μM for 8 h, then H2O2 200 μM): shows protection
- protection against H2O2-mediated toxicity (cell viability, CCK-8) ([4]; pretreatment 4 h (0–50 μM), then H2O2 200 μM 2 h): dose-dependent decrease of H2O2-induced toxicity
- SSP4 fluorescence signal (intracellular sulfane sulfur) ([5]; 50 μM): did not observe a significant increase
- SSP4 fluorescence intensity (intracellular sulfane sulfur) ([5]; 100 and 200 μM, over 3 h): dose-dependent increases in fluorescence intensity
- formation of byproduct 9a (indication of RSSH yield) ([6]; 5 equiv. N-acetylcysteine methyl ester): 53%

Structure (SMILES): COC(=O)C(NC(C)=O)C(C)(C)SSC(=O)Oc1ccc(C)cc1 (stereo not drawn) [1b]
- half-life at 100 µM [2]: 2.28 ± 0.0667 h
- phenol byproduct 4a–f yield ([2]; 37 °C): 93 ± 4%

Structure (SMILES): COC(=O)C(NC(C)=O)C(C)(C)SSC(=O)Oc1ccc(OC)cc1 (stereo not drawn) [1c]
- half-life at 100 µM [2]: 2.45 ± 0.0333 h
- phenol byproduct 4a–f yield ([2]; 37 °C): 92 ± 1%

Structure (SMILES): COC(=O)C(NC(C)=O)C(C)(C)SSC(=O)Oc1ccc(F)cc1 (stereo not drawn) [1d]
- half-life at 100 µM [2]: 1.6 ± 0.05 h
- phenol byproduct 4a–f yield ([2]; 37 °C): 96 ± 6%

Structure (SMILES): COC(=O)C(NC(C)=O)C(C)(C)SSC(=O)Oc1ccc(C#N)cc1 (stereo not drawn) [1f]
- half-life at 100 µM [2]: 0.467 ± 0.0167 h
- phenol byproduct 4a–f yield ([2]; 37 °C): 97 ± 2%

Structure (SMILES): COC(=O)C(CSSSCC(NC(C)=O)C(=O)OC)NC(C)=O [N-Ac-OMe-Cys-(S)3, N-acetyl O-methyl cysteine trisulfide, reference compound]
- SSP4 fluorescence signal in H9c2 cells compared with 1a [5]: higher fluorescence signal

Structure (SMILES): COC(=O)C(NC(C)=O)C(C)(C)SSC(=O)OCc1ccccc1 (stereo not drawn) [compound 8]
- COS generation in the presence of NAC (comparison) [1]: slower COS generation
- half-life at 100 µM [2]: 37.2 ± 1.57 h
- decomposition rate in the presence of thiol with respect to 1a ([6]; in the presence of thiol): about six times slower

Structure (SMILES): Oc1ccccc1 [phenol, reference compound]
- protection against H2O2-mediated toxicity (cell viability, CCK-8) ([4]; 50 μM for 4 and 8 h, then H2O2 200 μM 2 h): no protective effect
